# Assay results as given in ChEMBL document CHEMBL4033760, “Discovery of a Series of Indazole TRPA1 Antagonists” (ACS Med Chem Lett, 2017).
# Active and inactive are the calls of the source. The calls are words filed in the database; no cut-off is given here.
# Assays:
# [1] = molecular target: Transient receptor potential cation channel subfamily A member 1 (Rattus norvegicus) (UniProt Q6RI86); conditions: 1 uM
# [2] = molecular target: T1, Transient receptor potential cation channel subfamily A member 1 (Rattus norvegicus, UniProt Q6RI86); test: Inhibition of full length rat TRPA1 at a holding potential of 15 mV measured after 1 min by PatchXpress electrophysiology assay
# Method in brief: (§1)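 Medium-throughput PatchXpress electrophysiology on HEK293-T-rex cells expressing TRPA1 (human line; selected compounds also run in a rat TRPA1 line).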
# [3] = molecular target: T2, Transient receptor potential cation channel subfamily A member 1 (Homo sapiens, UniProt O75762); test: Inhibition of full length human TRPA1 at a holding potential of 15 mV measured after 1 min by PatchXpress electrophysiology assay
# Method in brief: as §1
# [4] = molecular target: Sodium channel protein type 9 subunit alpha (Homo sapiens, UniProt Q15858); test: Inhibition of Nav1.7 (unknown origin)
# [5] = molecular target: Voltage-gated potassium channel, KQT; KCNQ2(Kv7.2)/KCNQ3(Kv7.3) (Homo sapiens, UniProt O43525+O43526); test: Activation of KCNQ2/3 (unknown origin); assay type: protein-complex assay
# [6] = Intrinsic clearance in human liver microsomes; assay type: ADME, microsome; conditions: read-out: CLH
# [7] = test system: Blood; test: Drug level in Sprague-Dawley rat blood at 10 to 100 mg/kg, po; assay type: ADME, organism-based; conditions: in vivo, read-out: Drug uptake
# Method in brief: (§2)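 Rats dosed orally at 10, 30 and 100 mg/kg, with mean systemic concentrations measured. Flare is induced by cinnamaldehyde and blood flow read by laser Doppler sonography, compared against vehicle and a TRPV1 antagonist given as a mechanistic comparator.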
# [8] = test system: MDR1; test: Permeability across basolateral to apical side in RRCK cells expressing MDR1; assay type: ADME, cell-based, Canis lupus familiaris, MDCKII-LE; conditions: dog, MDCK-MDR1; read-out: permeability
# [9] = test system: Rattus norvegicus; test: Anti-inflammatory activity in po dosed Sprague-Dawley rat assessed as reduction in flinching dosed 2 hrs prior to subcutaneous administration of AITC in right hand paw measured for 30 mins; assay type: functional
# Method in brief: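 Oral dosing in rats; AITC then given subcutaneously into the right hind paw. Paw flinching is scored, and the minimum effective dose is taken as the lowest dose giving a significant reduction.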
# [10] = molecular target: Voltage-gated inwardly rectifying potassium channel KCNH2 (Homo sapiens, UniProt Q12809)
# [11] = molecular target: T2, Transient receptor potential cation channel subfamily A member 1; test: Antagonist activity at human TRPA1 by calcium flux based FLIPR assay
# Method in brief: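 High-throughput antagonist-mode FLIPR Ca2+ imaging screen of the internal library in 384-well format; hits confirmed by single-rig electrophysiology.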
# [12] = test system: Rattus norvegicus; test: Suppression of cinnamaldehyde-induced flare response in Sprague-Dawley rat at 10 to 100 mg/kg administered systemically measured after 75 mins by recording blood flow for 30 mins by laser Doppler sonography method; assay type: functional, organism-based
# Method in brief: as §2
# [13] = molecular target: Sodium channel protein type 5 subunit alpha (Homo sapiens, UniProt Q14524); test: Inhibition of Nav1.5 (unknown origin)
# [14] = test system: MDR1; test: Permeability across apical to basolateral side in RRCK cells expressing MDR1; assay type: ADME, cell-based, Canis lupus familiaris, MDCKII-LE; conditions: dog, MDCK-MDR1; read-out: permeability
# [15] = molecular target: T3, Potassium voltage-gated channel subfamily KQT member 1 (Homo sapiens, UniProt P51787); test: Inhibition of KCNQ1 (unknown origin)
# T3 sequence (P51787 whole entry): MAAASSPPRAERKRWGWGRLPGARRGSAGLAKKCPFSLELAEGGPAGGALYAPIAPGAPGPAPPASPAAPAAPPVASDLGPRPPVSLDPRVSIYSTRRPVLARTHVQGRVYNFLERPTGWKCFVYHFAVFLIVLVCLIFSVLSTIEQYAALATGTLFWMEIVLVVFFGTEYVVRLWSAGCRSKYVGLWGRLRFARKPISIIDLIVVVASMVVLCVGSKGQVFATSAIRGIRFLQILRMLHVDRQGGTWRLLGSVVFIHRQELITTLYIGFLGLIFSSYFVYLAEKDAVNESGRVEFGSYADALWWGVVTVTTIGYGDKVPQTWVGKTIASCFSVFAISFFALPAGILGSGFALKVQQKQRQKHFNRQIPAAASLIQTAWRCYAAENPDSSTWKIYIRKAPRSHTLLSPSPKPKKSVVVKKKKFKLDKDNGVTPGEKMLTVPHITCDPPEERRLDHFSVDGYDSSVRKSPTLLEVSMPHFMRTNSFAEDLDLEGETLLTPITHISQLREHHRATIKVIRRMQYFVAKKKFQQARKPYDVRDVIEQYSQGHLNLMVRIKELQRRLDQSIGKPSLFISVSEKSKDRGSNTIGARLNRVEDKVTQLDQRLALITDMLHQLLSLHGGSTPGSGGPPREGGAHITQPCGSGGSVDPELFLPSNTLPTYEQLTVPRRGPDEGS
# [16] = test system: MDCKII-LE; test: Permeability in RRCK cells expressing MDR1; conditions: dog
# [17] = molecular target: T1, Transient receptor potential cation channel subfamily A member 1; test: Inhibition of rat TRPA1 at a holding potential of 15 mV measured after 1 min by whole-cell manual patch clamp electrophysiology assay
# [18] = Aqueous solubility of the compound by kinetic miniaturized shakeflask method; assay type: physicochemical; conditions: buffer
# Method in brief: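 Kinetic miniaturized shake-flask method, starting from a DMSO stock solution.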
# [19] = molecular target: Transient receptor potential cation channel subfamily V member 1 (Homo sapiens, UniProt Q8NER1); test: Inhibition of TRPV1 (unknown origin)
# [20] = Intrinsic clearance in rat liver microsomes; assay type: ADME, microsome; conditions: read-out: CLH
# [21] = Inhibition of full length opossum TRPA1 hS5 chimera at a holding potential of 15 mV measured after 1 min by PatchXpress electrophysiology assay; parameters: species or system Monodelphis domestica
# [22] = Drug level in Sprague-Dawley rat skin epidermal layer; assay type: ADME, Skin epidermis; conditions: in vivo
# Method in brief: (§3)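 Skin flux study after topical administration. Skin permeability is given in cm/h, and compound concentrations are measured separately in the epidermal and dermal layers, expressed as μg/g.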
# [23] = Inhibition of full length opossum TRPA1 at a holding potential of 15 mV measured after 1 min by PatchXpress electrophysiology assay; parameters: species or system Monodelphis domestica
# [24] = Permeability in Sprague-Dawley rat skin; assay type: ADME, Zone of skin; conditions: read-out: permeability (converted)
# Method in brief: as §3
# [25] = Unbound fraction in Sprague-Dawley rat plasma
# [26] = test system: Rattus norvegicus; test: Suppression of cinnamaldehyde-induced flare response in Sprague-Dawley rat at 50 mg/ml administered topically measured after 60 mins by recording blood flow for 30 mins by laser Doppler sonography method; assay type: functional
# Method in brief: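 Compound formulated in vehicle, applied topically to rat skin at 50 mg/mL and left for a set time. Then 20% v/v cinnamaldehyde in the same vehicle is applied at that site, and local blood flow is measured by laser Doppler sonography. Free plasma concentrations are also determined.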
# [27] = Drug level in Sprague-Dawley rat skin dermal layer; assay type: ADME, Dermis; conditions: in vivo
# Method in brief: as §3
# [28] = molecular target: T2, Transient receptor potential cation channel subfamily A member 1; test: Inhibition of full length human TRPA1 oS5 chimera at a holding potential of 15 mV measured after 1 min by PatchXpress electrophysiology assay
# Chain of Transient receptor potential cation channel subfamily V member 1 (Q8NER1 whole entry): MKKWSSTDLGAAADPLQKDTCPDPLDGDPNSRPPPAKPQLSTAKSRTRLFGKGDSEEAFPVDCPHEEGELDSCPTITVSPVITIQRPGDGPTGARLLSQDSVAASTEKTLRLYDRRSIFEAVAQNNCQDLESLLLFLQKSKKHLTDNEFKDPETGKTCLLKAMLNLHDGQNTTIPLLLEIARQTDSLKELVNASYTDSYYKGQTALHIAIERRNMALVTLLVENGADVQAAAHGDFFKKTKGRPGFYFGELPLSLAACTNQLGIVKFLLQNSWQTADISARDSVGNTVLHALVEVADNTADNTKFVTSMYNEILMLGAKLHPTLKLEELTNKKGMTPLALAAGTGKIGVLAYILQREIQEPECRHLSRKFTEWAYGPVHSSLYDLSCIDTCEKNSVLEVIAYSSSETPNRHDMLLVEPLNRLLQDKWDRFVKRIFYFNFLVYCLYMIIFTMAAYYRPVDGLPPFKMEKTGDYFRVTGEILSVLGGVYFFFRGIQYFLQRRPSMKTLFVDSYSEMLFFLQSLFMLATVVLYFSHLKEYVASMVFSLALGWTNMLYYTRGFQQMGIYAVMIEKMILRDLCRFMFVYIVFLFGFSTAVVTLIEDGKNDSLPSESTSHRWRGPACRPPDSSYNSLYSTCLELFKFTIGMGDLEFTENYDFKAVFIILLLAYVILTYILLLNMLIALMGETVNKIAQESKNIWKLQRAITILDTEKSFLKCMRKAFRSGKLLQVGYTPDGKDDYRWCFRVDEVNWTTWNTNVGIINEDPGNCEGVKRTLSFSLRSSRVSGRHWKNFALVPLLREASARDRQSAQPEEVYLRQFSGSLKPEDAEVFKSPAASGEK
# T2 sequence (O75762 whole entry): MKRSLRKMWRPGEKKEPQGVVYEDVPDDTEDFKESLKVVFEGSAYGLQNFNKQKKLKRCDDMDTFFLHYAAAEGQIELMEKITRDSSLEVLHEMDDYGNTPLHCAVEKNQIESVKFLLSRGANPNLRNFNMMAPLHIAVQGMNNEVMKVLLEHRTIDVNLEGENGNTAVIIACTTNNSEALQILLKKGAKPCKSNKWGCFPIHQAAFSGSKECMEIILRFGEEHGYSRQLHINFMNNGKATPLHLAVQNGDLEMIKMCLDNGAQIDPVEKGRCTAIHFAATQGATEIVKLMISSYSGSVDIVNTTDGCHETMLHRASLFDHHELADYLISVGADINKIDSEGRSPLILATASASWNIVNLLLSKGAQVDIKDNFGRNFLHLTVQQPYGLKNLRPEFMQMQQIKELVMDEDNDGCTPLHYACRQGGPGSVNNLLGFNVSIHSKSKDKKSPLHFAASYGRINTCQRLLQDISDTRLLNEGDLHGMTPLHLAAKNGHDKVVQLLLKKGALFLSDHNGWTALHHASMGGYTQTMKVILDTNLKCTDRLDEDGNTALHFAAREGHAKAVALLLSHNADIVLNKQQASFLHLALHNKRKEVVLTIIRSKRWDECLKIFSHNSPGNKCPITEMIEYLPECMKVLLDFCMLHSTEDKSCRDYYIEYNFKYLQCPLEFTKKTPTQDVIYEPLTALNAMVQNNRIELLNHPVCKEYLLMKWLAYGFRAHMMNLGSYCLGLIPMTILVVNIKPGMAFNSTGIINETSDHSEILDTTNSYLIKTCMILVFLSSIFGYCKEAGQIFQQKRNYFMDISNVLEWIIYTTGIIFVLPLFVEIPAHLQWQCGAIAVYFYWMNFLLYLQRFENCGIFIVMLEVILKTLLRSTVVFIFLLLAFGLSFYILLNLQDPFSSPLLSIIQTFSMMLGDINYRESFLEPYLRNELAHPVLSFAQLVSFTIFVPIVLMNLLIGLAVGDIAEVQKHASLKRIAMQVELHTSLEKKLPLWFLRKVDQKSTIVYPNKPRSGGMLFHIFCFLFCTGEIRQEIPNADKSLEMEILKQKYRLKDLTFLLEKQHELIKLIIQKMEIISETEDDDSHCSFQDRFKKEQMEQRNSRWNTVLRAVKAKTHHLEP
# T1 sequence (Q6RI86 whole entry): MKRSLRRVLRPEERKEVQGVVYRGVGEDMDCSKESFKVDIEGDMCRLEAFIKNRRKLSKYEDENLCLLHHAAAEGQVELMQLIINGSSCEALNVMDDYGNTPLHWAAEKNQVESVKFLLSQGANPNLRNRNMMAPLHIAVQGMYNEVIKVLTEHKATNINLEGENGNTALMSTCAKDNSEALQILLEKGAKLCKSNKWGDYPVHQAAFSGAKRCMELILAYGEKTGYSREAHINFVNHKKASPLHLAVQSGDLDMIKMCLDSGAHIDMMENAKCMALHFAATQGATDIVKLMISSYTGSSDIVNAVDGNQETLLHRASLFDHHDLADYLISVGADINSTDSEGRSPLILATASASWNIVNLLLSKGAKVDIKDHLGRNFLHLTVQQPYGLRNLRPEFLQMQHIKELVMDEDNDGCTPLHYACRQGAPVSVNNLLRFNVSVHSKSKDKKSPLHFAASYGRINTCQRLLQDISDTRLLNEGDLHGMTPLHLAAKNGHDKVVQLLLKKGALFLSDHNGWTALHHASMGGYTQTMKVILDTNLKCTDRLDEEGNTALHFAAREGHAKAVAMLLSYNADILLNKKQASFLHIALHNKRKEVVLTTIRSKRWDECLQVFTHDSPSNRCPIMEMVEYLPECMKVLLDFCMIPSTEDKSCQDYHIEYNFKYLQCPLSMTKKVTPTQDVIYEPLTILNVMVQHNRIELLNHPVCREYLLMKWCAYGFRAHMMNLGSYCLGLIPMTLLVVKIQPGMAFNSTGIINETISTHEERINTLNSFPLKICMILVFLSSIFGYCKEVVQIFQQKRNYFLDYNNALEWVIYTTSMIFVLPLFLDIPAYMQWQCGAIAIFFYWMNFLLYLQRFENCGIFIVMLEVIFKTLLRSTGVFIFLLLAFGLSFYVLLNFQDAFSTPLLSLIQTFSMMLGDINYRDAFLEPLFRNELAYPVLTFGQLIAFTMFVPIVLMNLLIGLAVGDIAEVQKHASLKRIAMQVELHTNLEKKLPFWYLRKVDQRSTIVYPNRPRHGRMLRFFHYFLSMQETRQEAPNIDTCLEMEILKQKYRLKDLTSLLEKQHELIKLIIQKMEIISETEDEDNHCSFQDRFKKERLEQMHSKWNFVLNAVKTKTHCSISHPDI
# Chain of Sodium channel protein type 5 subunit alpha (Q14524 whole entry): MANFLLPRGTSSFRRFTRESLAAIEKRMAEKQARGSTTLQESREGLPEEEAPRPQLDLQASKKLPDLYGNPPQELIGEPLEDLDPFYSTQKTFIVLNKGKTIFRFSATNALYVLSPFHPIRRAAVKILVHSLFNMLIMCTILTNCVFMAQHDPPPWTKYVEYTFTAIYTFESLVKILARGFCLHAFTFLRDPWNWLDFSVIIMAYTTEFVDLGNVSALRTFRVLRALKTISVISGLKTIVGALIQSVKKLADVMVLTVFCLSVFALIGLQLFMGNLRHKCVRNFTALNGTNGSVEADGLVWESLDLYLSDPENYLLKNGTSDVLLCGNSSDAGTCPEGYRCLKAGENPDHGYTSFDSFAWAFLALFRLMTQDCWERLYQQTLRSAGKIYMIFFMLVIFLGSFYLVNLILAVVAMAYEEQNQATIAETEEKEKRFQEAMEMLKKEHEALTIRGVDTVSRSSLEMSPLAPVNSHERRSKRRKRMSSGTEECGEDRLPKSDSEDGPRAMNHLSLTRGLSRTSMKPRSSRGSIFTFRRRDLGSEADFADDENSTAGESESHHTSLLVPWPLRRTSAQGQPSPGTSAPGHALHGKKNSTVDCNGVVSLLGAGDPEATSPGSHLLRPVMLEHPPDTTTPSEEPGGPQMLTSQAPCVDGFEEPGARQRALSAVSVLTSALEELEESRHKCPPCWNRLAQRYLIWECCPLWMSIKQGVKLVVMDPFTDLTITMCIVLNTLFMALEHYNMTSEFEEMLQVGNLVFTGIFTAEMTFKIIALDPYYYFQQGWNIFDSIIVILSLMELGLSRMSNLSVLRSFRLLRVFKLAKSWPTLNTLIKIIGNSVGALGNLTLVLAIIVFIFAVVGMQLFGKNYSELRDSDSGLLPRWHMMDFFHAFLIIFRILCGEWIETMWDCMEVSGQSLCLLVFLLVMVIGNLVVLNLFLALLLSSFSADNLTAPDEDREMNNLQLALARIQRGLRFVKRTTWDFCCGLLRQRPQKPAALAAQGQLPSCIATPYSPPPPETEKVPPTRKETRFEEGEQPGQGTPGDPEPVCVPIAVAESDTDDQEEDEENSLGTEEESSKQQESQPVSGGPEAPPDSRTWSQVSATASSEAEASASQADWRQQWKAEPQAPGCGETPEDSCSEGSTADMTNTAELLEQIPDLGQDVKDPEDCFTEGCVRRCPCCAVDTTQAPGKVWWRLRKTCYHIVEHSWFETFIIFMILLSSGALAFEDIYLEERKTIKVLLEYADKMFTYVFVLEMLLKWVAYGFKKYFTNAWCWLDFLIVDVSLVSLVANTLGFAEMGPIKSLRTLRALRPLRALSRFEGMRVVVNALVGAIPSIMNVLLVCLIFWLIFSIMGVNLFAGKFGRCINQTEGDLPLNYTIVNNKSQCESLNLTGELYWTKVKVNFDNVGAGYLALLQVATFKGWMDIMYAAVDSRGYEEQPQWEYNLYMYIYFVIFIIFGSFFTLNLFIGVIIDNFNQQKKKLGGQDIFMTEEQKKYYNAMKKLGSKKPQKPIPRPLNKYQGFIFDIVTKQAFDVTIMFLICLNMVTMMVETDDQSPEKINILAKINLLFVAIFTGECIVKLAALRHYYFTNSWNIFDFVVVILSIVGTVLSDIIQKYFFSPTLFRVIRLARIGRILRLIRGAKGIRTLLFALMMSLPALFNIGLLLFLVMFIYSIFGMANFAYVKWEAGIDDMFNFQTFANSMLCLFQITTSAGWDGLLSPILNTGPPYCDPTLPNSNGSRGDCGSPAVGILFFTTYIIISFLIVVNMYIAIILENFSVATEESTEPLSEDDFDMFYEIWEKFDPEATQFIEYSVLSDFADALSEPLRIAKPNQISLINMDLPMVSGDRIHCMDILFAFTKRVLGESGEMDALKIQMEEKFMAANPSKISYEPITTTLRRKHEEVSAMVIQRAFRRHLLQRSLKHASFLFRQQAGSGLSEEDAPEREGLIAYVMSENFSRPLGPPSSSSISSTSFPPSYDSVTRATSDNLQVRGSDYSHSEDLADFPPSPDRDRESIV
# Chain of Transient receptor potential cation channel subfamily A member 1 (Rattus norvegicus) (Q6RI86 whole entry): as the sequence (Q6RI86 whole entry) above
Structure (SMILES),IC50 [2] [nM],IC50 [3] [nM],also measured
Fc1ccc(Nc2n[nH]c3cc(OC(F)(F)F)ccc23)cc1F,< 100,131,inhibition [1]: 96%
Fc1ccc(Nc2n[nH]c3cc(C(F)(F)F)ncc23)cc1F,–,645,–
N#Cc1ccc(-c2n[nH]c3cc(OC(F)(F)F)ccc23)cn1,271,1180,–
Fc1ccc(Nc2n[nH]c3cc(-c4ccc(F)c(F)c4)ccc23)cc1F,–,3700,–
CN(c1ccc(Cl)nc1)c1nn(C)c2cc(C(F)(F)F)ccc12,–,> 10000,–
Fc1ccc2[nH]c(-c3n[nH]c4cc(OC(F)(F)F)cnc34)cc2c1,8,91,–
Fc1ccc(Nc2n[nH]c3cc(-c4ccccc4OC(F)(F)F)ccc23)cc1F,–,1200,–
COCCNC(=O)c1ccc2c(-c3ccc(C#N)cc3)n[nH]c2c1,453,2670,–
N#Cc1ccc(-c2n[nH]c3cc(OC(F)(F)F)ccc23)cc1,246,686,IC50 [4]: 17.7 µM; EC50 [5]: > 30000 nM; microsomal CLint [6]: < 8 µL/min/mg; concentration [7]: 11 to 52 nM; Papp B→A [8]: 8 ×10⁻⁶ cm/s; Activity [9]: Dose-dependent effect; minimal effective dose ([9]; read-out: MED): 100 mg/kg; IC50 [10]: > 30 µM; IC50 [11]: > 10000 nM; Activity [12]: Active; IC50 [13]: 17.3 µM; Papp A→B [14]: 4 ×10⁻⁶ cm/s; IC50 [15]: > 3000 nM; Papp [16]: < 0.1 ×10⁻⁶ cm/s; IC50 [17]: 195 nM; solubility kinetic [18]: 4.8 µg/mL; IC50 [19]: > 30 µM; microsomal CLint [20]: 58 µL/min/mg
N#Cc1ccc(-c2n[nH]c3cc(OC(F)(F)F)ccc23)s1,80,74,–
FC(F)(F)c1ccc2c(Nc3ccc(Cl)cc3)n[nH]c2c1,9,42,–
Fc1ccc(Nc2n[nH]c3cc(OC(F)(F)F)cnc23)cc1F,11,20,IC50 [21]: 132 nM; Drug uptake [22]: 304 µg/g; IC50 [4]: 8.7 µM; IC50 [23]: > 30 µM; microsomal CLint [6]: 73 µL/min/mg; Papp B→A [8]: 7 ×10⁻⁶ cm/s; IC50 [11]: 330 nM; Papp [24]: 0.00333 ×10⁻⁶ cm/s; IC50 [13]: 18.2 µM; Papp A→B [14]: 2 ×10⁻⁶ cm/s; Drug uptake(free) [25]: 7 to 59 nM; Activity [26]: Active; IC50 [17]: 11 nM; Drug uptake [27]: 20 µg/g; solubility kinetic [18]: 1.6 µg/mL; IC50 [28]: 16 µM; IC50 [19]: > 30 µM; microsomal CLint [20]: 99 µL/min/mg
Cn1nc(Nc2ccc(Cl)nc2)c2ccc(C(F)(F)F)cc21,–,> 10000,–
CN(c1ccc(Cl)nc1)c1n[nH]c2cc(C(F)(F)F)ccc12,–,> 10000,–
Fc1ccc(Nc2n[nH]c3cc(C(F)(F)F)ccc23)cc1F,9,53,–
Fc1ccc(-c2n[nH]c3cc(C(F)(F)F)ccc23)cc1F,329,2100,–
Fc1ccc(Nc2n[nH]c3cc(Cl)ccc23)cc1F,49,111,–
Clc1ccc(Nc2n[nH]c3ccccc23)cc1,–,11700,–
Fc1ccc(-c2n[nH]c3cc(OC(F)(F)F)cnc23)cc1,216,257,–
Fc1ccc(-c2n[nH]c3cc(C(F)(F)F)cnc23)cc1F,255,450,–
FC(F)(F)c1ccc2c(Nc3ccc(Cl)nc3)n[nH]c2c1,–,550,EC50 [5]: 37 nM; IC50 [10]: > 100 µM; IC50 [11]: 2500 nM; IC50 [13]: 8.52 µM; IC50 [15]: 2600 nM; IC50 [19]: > 30 µM
Fc1ccc(Nc2n[nH]c3cc(OC(F)(F)F)cnc23)nc1,813,2540,–
Fc1ccc2[nH]c(-c3n[nH]c4cc(OC(F)(F)F)ccc34)cc2c1,116,748,–
Fc1ccc(-c2n[nH]c3cc(OC(F)(F)F)cnc23)cc1F,128,134,–
FC(F)(F)c1ccc2c(Nc3ccc(C(F)(F)F)nc3)n[nH]c2c1,–,> 10000,–
Fc1ccc(-c2n[nH]c3cc(NC4CCN(CC5CC5)CC4)cnc23)cc1,1850,4630,–
Fc1ccc(Nc2n[nH]c3cc(C(F)(F)F)cnc23)cc1F,23,38,–
